{
  "source": "ChEMBL document CHEMBL2396655",
  "about": "“Design, synthesis, and biological evaluation of (E)-N-aryl-2-arylethenesulfonamide analogues as potent and orally bioavailable microtubule-targeted anticancer agents” (J Med Chem, 2013)",
  "key": {"[1]": {"assay": "Cytotoxicity against human U87 cells after 96 hrs by sulforhodamine B assay", "format": "functional, cell-based, U-87MG ATCC", "conditions": "U-87 MG"}, "DU-145 [2]": {"system": "DU-145", "assay": "Mitotoic arrest in human DU145 cells assessed as appearance of abnormal spindles at 25 nM after 24 hrs by FITC and propidium iodide staining-based confocal laser microscopic analysis", "format": "functional, cell-based", "how_it_was_run": "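DU145 cells on glass coverslips were treated with 0.025 μM compound or DMSO for 24 h and fixed in 4% paraformaldehyde. After blocking and permeabilizing in PBS with 10% FBS and 0.1% Triton X-100, they were stained with FITC anti-α-tubulin (DM1A) for 1 h at 37 °C and with propidium iodide 1 μg/mL. Imaging was by confocal microscopy, 60× objective, as z-sections.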"}, "DU-145 [3]": {"system": "DU-145", "assay": "Cytotoxicity against human DU145 cells after 96 hrs by trypan blue exclusion assay", "format": "functional, cell-based", "how_it_was_run": "(§1)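 Cells were grown in DMEM or RPMI with 10% FBS and plated at 2.5×10⁴ cells/well in 12-well dishes. Compounds were added 24 h later at various concentrations. After 96 h, viable cells were counted by trypan blue exclusion from duplicate wells. Results are the mean of two independent experiments.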"}, "DU-145 [4]": {"system": "DU-145", "assay": "Induction of apoptosis in human DU145 cells assessed as caspase activation at 10 to 20 nM after 24 to 72 hrs by Western blotting analysis", "format": "functional, cell-based"}, "MES-SA": {"system": "MES-SA", "assay": "Resistance factor, ratio of GI50 for multidrug-resistant human MES-SA/Dx5 cells to GI50 for human MES-SA cells", "format": "functional"}, "DU-145 [5]": {"system": "DU-145", "assay": "Mitotoic arrest in human DU145 cells assessed as presence of micronucleated cells at 25 nM after 24 hrs by FITC and propidium iodide staining-based confocal laser microscopic analysis", "format": "functional, cell-based", "how_it_was_run": "(§2)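 DU145 cells grown on glass coverslips, exposed to 0.025 μM for 24 h, fixed in 4% paraformaldehyde, permeabilized in PBS with 10% FBS/0.1% Triton X-100, stained with FITC-conjugated anti-α-tubulin (DM1A, 1 h, 37 °C) and propidium iodide (1 μg/mL, 5 min), then imaged by confocal microscopy (60× objective, XYZ-sectioning); DMSO-treated cells as vehicle.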"}, "[6]": {"assay": "Cytotoxicity against human H80 cells after 96 hrs by trypan blue exclusion assay", "format": "functional", "conditions": "H80, 96 h", "how_it_was_run": "as §1"}, "2008": {"system": "2008", "assay": "Growth inhibition of human 2008 cells", "format": "functional"}, "Mus musculus [7]": {"system": "Mus musculus", "assay": "Volume of distribution at steady state in ICR mouse at 5 mg/kg, iv by LC-MS/MS analysis", "format": "ADME, organism-based", "set-up": "dose 5 mg/kg, route intravenous", "conditions": "in vivo", "how_it_was_run": "(§3)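 Male ICR mice, 6–8 weeks old (N=3 per group), with a carotid artery cannula implanted one day before dosing. Dosed at 5 mg/kg in NMP:PEG300:water (1:4:5) as an IV bolus or by oral gavage. Blood drawn at 2–360 min; plasma protein-precipitated with acetonitrile containing internal standard, assayed by LC/MS/MS; noncompartmental analysis.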"}, "Mus musculus [8]": {"system": "Mus musculus", "assay": "AUC in ICR mouse at 5 mg/kg, iv by LC-MS/MS analysis", "format": "ADME, organism-based, Plasma", "set-up": "dose 5 mg/kg, route intravenous", "conditions": "in vivo", "how_it_was_run": "(§4)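 Male ICR mice, 6–8 weeks old, N=3 per group. Single 5 mg/kg dose in NMP:PEG300:water (1:4:5 v/v), given as IV bolus or oral gavage. Serial arterial blood was drawn through a carotid cannula at 2–360 min. Plasma was protein-precipitated with acetonitrile containing internal standard and assayed by LC/MS/MS. Parameters were derived by noncompartmental analysis.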"}, "Mus musculus [9]": {"system": "Mus musculus", "assay": "Elimination half life in ICR mouse at 5 mg/kg, iv by LC-MS/MS analysis", "format": "ADME, organism-based", "set-up": "dose 5 mg/kg, route intravenous", "conditions": "in vivo", "how_it_was_run": "as §4"}, "Mus musculus [10]": {"system": "Mus musculus", "assay": "Oral bioavailability in ICR mouse at 5 mg/kg by LC-MS/MS analysis", "format": "ADME, organism-based", "conditions": "in vivo", "how_it_was_run": "as §3"}, "DU-145 [11]": {"system": "DU-145", "assay": "Cell cycle arrest in human DU145 cells assessed as accumulation at G2/M phase at 0.02 uM after 24 hrs by propidium iodide staining-based FACS flow cytometric analysis", "format": "functional", "how_it_was_run": "(§5)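 DU145 cells were plated at 1.0×10⁶ per dish in DMEM/10% FBS and treated 24 h later with increasing concentrations. After 24 h, attached and floating cells were pooled and fixed in ice-cold 70% ethanol for at least 24 h. Cells were stained with propidium iodide (50 μg/mL) plus RNase A for 30 min at 37 °C, then read on a FACScan with cell-cycle modelling.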"}, "DU-145 [12]": {"system": "DU-145", "assay": "Mitotoic arrest in human DU145 cells assessed as misalignment of chromosomes at 25 nM after 24 hrs by FITC and propidium iodide staining-based confocal laser microscopic analysis", "format": "functional, cell-based", "how_it_was_run": "as §2"}, "DU-145 [13]": {"system": "DU-145", "assay": "Cell cycle arrest in human DU145 cells assessed as accumulation at subG1 phase at 0.005 to 0.02 uM after 24 hrs by propidium iodide staining-based FACS flow cytometric analysis", "format": "functional", "how_it_was_run": "as §5"}, "Liver [14]": {"system": "Liver", "assay": "Metabolic stability in rat liver S9 fraction assessed as compound remaining at 10 uM after 1 hr by LC-MS/MS analysis", "format": "ADME, subcellular", "conditions": "s9, 1 h", "how_it_was_run": "(§6)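 Compound at 10 μM was incubated with rat, dog or human liver S9 fraction (1 mg/mL) for 0, 30 and 60 min. Parent remaining at 1 h was quantified by LC-MS/MS.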"}, "Tubulin": {"target": "Tubulin (Sus scrofa, UniProt P02554+P02550)", "assay": "Competitive binding affinity to pig brain tubulin colchicine binding site after 1 hr by mass spectrophotometric analysis in presence of colchicine", "format": "tissue-based", "how_it_was_run": "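Porcine brain tubulin (1.0 mg/mL) in PIPES 80 mM, MgCl₂ 2 mM, EGTA 0.5 mM, pH 6.9, at 37 °C. Competitor was 0.1–100 μM for 1 h. Unbound ligand in the 30 kDa ultrafiltrate was measured by MS. Runs were in triplicate; IC50 came from a Hill fit.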"}, "[15]": {"assay": "Solubility of the compound in PBS by nephelometric analysis", "format": "physicochemical", "how_it_was_run": "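Aqueous solubility in PBS was measured by nephelometry; the limit of complete solubility was taken as the concentration giving a statistical increase of light scattering over blank.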"}, "MDCK": {"system": "MDCK", "assay": "Efflux ratio of permeability from basolateral to apical over apical to basolateral side in MDCK cells expressing MDR-1", "conditions": "dog"}, "NCI-H417": {"system": "NCI-H417", "assay": "Cytotoxicity against human NCI-N417 cells after 96 hrs by trypan blue exclusion assay", "format": "functional", "conditions": "NCI-H417, 96 h", "how_it_was_run": "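Cells grown in DMEM or RPMI with 10% FBS and 1 unit/mL penicillin-streptomycin, seeded in 12-well dishes at 2.5 ×10⁴ cells/mL/well. Compound added 24 h later at various concentrations. Viable cells counted by trypan blue exclusion from duplicate wells after 96 h. Value taken from dose-response curves of two independent experiments.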"}, "A-431": {"system": "A-431", "assay": "Cytotoxicity against human A431 cells after 96 hrs by trypan blue exclusion assay", "format": "functional", "conditions": "A-431, 96 h", "how_it_was_run": "as §1"}, "Plasma [16]": {"system": "Plasma", "assay": "Plasma protein binding in rat at 10 to 50 uM by equilibrium dialysis", "format": "ADME, cell-free"}, "Plasma [17]": {"system": "Plasma", "assay": "Plasma protein binding in human at 10 to 50 uM by equilibrium dialysis", "format": "ADME, cell-free"}, "DU-145 [18]": {"system": "DU-145", "assay": "Mitotoic arrest in human DU145 cells assessed as rosette of condensed DNA without mitotic spindle at 25 nM after 24 hrs by FITC and propidium iodide staining-based confocal laser microscopic analysis", "format": "functional, cell-based", "how_it_was_run": "as §2"}, "DU-145 [19]": {"system": "DU-145", "assay": "Cell cycle arrest in human DU145 cells assessed as accumulation at G2/M phase after 24 hrs by propidium iodide staining-based FACS flow cytometric analysis", "format": "functional", "how_it_was_run": "as §5"}, "Liver [20]": {"system": "Liver", "assay": "Metabolic stability in human liver S9 fraction assessed as compound remaining at 10 uM after 1 hr by LC-MS/MS analysis", "format": "ADME, subcellular", "conditions": "s9, 1 h", "how_it_was_run": "as §6"}},
  "note": "pIC50: −log10 of the molar value. The source made the active and inactive calls. No cut-off for these calls is given here.",
  "data": [
    {"compound": "COc1cc(OC)c(/C=C/S(=O)(=O)Nc2ccc(OC)c(N)c2)c(OC)c1", "values": [
      {"measurement": "pIC50", "setting": "[1]", "value": 8.05},
      {"measurement": "Activity", "setting": "DU-145 [2]", "value": "Active"},
      {"measurement": "Activity", "setting": "DU-145 [3]", "value": "Dose-dependent effect"},
      {"measurement": "pIC50", "setting": "DU-145 [3]; DU-145, 96 h", "value": 8.30},
      {"measurement": "Activity", "setting": "DU-145 [4]", "value": "Active"},
      {"measurement": "RatioGI50", "setting": "MES-SA", "value": 1.6},
      {"measurement": "Activity", "setting": "DU-145 [5]", "value": "Active"},
      {"measurement": "GI50", "setting": "[6]", "value": 4, "unit": "nM"},
      {"measurement": "GI50", "setting": "2008", "value": 6, "unit": "nM"},
      {"measurement": "Vdss", "setting": "Mus musculus [7]", "value": 2.13, "unit": "L/kg"},
      {"measurement": "AUC", "setting": "Mus musculus [8]", "value": 2.04, "unit": "µg·h/mL"},
      {"measurement": "beta t1/2", "setting": "Mus musculus [9]", "value": 1.7, "unit": "h"},
      {"measurement": "F", "setting": "Mus musculus [10]", "value": 34, "unit": "%"},
      {"measurement": "Activity", "setting": "DU-145 [11]", "value": "Active"},
      {"measurement": "Activity", "setting": "DU-145 [12]", "value": "Active"},
      {"measurement": "Activity", "setting": "DU-145 [13]", "value": "Active"},
      {"measurement": "Stability", "setting": "Liver [14]", "value": 33, "unit": "%"},
      {"measurement": "IC50", "setting": "Tubulin", "value": 3.68, "unit": "µM"},
      {"measurement": "solubility kinetic", "setting": "[15]", "value": 62.5, "unit": "µM"},
      {"measurement": "Ratio", "setting": "MDCK", "value": 7.9},
      {"measurement": "GI50", "setting": "NCI-H417", "value": 4, "unit": "nM"},
      {"measurement": "GI50", "setting": "A-431", "value": 5, "unit": "nM"},
      {"measurement": "PPB", "setting": "Plasma [16]", "value": 99.73, "unit": "%"},
      {"measurement": "PPB", "setting": "Plasma [17]", "value": 99.67, "unit": "%"},
      {"measurement": "Activity", "setting": "DU-145 [18]", "value": "Active"},
      {"measurement": "Activity", "setting": "DU-145 [19]", "value": "Dose-dependent effect"},
      {"measurement": "Stability", "setting": "Liver [20]", "value": 20, "unit": "%"}
    ]}
  ]
}
